A selection: hits, their analogues and other compounds. The true share with any hit is near 2.9%.
TRPC4 PAM – positive allosteric modulators of TRPC4, primary screen, cell-based, mouse TRPC4beta, HEK293 mu-opioid, Fluo-4 calcium | DAMGO EC20, Fluo-4 Ca2+ flux; active compounds read high | 0.42% of 310,000 active | B-score at 10 µM | Short transient receptor potential channel 4 (Mus musculus), Q9QUQ5 | AID 2227, 2009;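 active = B-score of calcium response area above 5 SD of library B-scores, with initial fluorescence ratio within 5 SD of library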;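 also: B-score of integrated fluorescence ratio over time as area under calcium response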
TRPC4 act – activators of mouse TRPC4 channel, primary screen, Fluo4 calcium, HEK293 TRPC4beta/mu-opioid cells | Short transient receptor potential channel 4 (Mus musculus), Q9QUQ5 | Fluo4 calcium fluorescence; active compounds read high | B-score at 10 µM | 0.49% of 310,000 active;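 active = B-score above 5 SD of library B-scores, and initial fluorescence ratio not above library mean plus 5 SD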;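 also: positive B-score marks a calcium rise read as TRPC4 activation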
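Material: TRPC4beta and mu-opioid receptor HEK293 stable cells | Incubation: 45 min room-temperature Fluo4 loading, 110 s read | Detection: Kinetic Fluo4 calcium fluorescence | Measure: Integrated baseline-normalised fluorescence ratio, converted to per-well B score | Benchmarks: Low control buffer alone, high control maximal DAMGO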
TRPC4 inh – inhibitors of mouse TRPC4 channel, primary screen, Fluo4 calcium, HEK293 TRPC4beta/mu-opioid cells | B-score at 10 µM | DAMGO-evoked Fluo4 calcium flux; active compounds read low | Short transient receptor potential channel 4 (Mus musculus), Q9QUQ5 | 0.39% of 300,000 active | AID 2247, 2010;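 active = B-score over 3 SD under the library average, no early fluorescence shift, positive overall ratio signal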
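Assay system – HEK293 line stably carrying TRPC4beta and mu-opioid receptor · Doses – single dose · Detection – Fluo4 calcium-dye fluorescence, kinetic read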
TRPC6 inh – mouse TRPC6 channel inhibitors, primary screen, cell-based, HEK293, membrane potential dye; B-score at 10 µM; 1.1% of 310,000 active; ACh-evoked depolarization; active compounds read low; AID 2553, 2010; Short transient receptor potential channel 6 (Mus musculus), Q61143;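 active = B-score under library mean minus 3 SD, initial fluorescence not abnormally high, positive integrated signal ratio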;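 also: B-score derived from integrated fluorescence ratio over the kinetic read; more negative B-score means stronger inhibition of depolarization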
Target sequence (Q61143 whole entry, looked up): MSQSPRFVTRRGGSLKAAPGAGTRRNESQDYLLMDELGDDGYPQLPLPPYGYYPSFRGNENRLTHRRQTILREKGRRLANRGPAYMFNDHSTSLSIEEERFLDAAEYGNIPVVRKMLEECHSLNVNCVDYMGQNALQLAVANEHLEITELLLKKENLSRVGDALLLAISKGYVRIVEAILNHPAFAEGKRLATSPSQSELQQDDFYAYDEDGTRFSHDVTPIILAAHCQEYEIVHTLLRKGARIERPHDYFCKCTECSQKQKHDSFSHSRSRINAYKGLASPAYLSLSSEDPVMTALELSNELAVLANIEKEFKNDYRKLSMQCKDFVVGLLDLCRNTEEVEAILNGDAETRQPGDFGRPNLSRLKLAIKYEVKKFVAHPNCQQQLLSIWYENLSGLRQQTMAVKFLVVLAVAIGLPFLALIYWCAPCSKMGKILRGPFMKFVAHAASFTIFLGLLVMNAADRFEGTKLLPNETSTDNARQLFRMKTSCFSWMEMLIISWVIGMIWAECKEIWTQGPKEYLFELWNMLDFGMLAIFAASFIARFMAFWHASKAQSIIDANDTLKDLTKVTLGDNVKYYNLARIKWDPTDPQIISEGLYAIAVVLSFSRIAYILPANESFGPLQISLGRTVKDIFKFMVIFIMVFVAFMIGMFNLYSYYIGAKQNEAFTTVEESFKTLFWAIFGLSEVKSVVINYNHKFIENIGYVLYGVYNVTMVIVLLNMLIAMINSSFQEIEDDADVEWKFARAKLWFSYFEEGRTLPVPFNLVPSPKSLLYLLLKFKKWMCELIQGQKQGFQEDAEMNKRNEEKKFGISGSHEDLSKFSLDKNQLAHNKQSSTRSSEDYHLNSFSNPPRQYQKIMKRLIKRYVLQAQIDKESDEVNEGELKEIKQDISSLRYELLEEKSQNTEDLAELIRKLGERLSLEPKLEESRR
Kir21 block – inhibitors of mouse Kir2.1 inward-rectifier potassium channel; Inward rectifier potassium channel 2 (Mus musculus), P35561; HEK293-Kir2.1, FluxOR thallium flux fluorescence; active compounds read low; B-score at 10 µM; 0.85% of 310,000 active; AID 1672, 2009;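 active = fluorescence ratio B-score at or below minus 3 SD of library scores, with starting-brightness B-score within 2 SD, cut at about -4.2 in these data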;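 also: channel flux triggered by added potassium and thallium sulfate stimulus; B-score of peak minus minimum fluorescence over baseline after thallium stimulus; more negative B-score means stronger Kir2.1 block with less thallium influx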
TRPC6 activator – mouse TRPC6 channel activators, primary screen, cell-based, HEK293, membrane potential dye. Short transient receptor potential channel 6 (Mus musculus), Q61143. HEK293-TRPC6 membrane potential dye fluorescence; active compounds read high. B-score at 10 µM. 0.13% of 310,000 active;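 active = B-score of the integrated fluorescence ratio above library mean plus 3 SD, and starting fluorescence ratio within library mean plus 5 SD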;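 also: higher score means more depolarization so channel activation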
TRPC4 sel inh 2 – second check of whether TRPC6 inhibitors also affect mouse TRPC4; shares compounds with TRPC6 inh; AID 2776; HEK293 TRPC4/MOR, membrane potential dye fluorescence; channel activated by saturating DAMGO dose; 42% of 920 active; inhibition, % at 10 µM;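 active = compounds whose fluorescence signal differed from control wells by over 3 SD, either direction, in both duplicate plates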
TRPC4 spec – mouse TRPC4 modulation by TRPC6 hits, confirmation, selectivity assay for TRPC6 inhibitor project, cell-based, HEK293 TRPC4/mu-opioid, membrane potential dye; AID 2777, 2010; activity change, negative = inhibition, % at 10 µM; 61% of 920 active; shares compounds with TRPC6 inh; membrane potential fluorescence;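 active = rise or fall in signal beyond 3 SD of buffer-only wells in both replicate plates, either sign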;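 also: integrated kinetic ratio of fluorescence range over baseline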
HEK293 MPD ctr 2-1 – nonspecific membrane potential effects, parental HEK293, confirmation, counter-screen for TRPC6 inhibitor project, cell-based, second counter screen; signal change vs control, % at 10 µM; AID 2779, 2010; shares compounds with TRPC6 inh; parental HEK293 membrane potential dye fluorescence; maximal acetylcholine challenge after compound addition; 31% of 920 active;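 active = membrane potential signal moving either way by over 3 SD of the maximum-effect control, in both duplicate plates, meaning non-specific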
HEK293 MPD ctr-1 – membrane potential modulation in parental HEK293, confirmation, counter-screen for TRPC6 inhibitor project, cell-based | membrane potential signal change, % at 10 µM | 60% of 920 active | shares compounds with TRPC6 inh | parental HEK293 membrane potential dye fluorescence;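 active = membrane potential signal shifting up or down by more than 3 SD of buffer-only wells, on both duplicate plates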
HEK293 MPD ctr-2 – parental HEK293 membrane potential modulation, confirmation, counter-screen for TRPC6 modulator project, cell-based | membrane potential signal change, % at 10 µM | shares compounds with TRPC6 inh | 51% of 2,400 active | membrane potential dye fluorescence | AID 488924, 2010;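 active = membrane potential signal moves up or down beyond 5 SD from buffer-only wells, on both duplicate plates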
HEK293 MPD ctr 2-2 – second check of TRPC6 modulator effects in parental HEK293 cells; shares compounds with TRPC6 inh; membrane potential dye fluorescence; after compound, maximal acetylcholine stimulation; inhibition, % at 10 µM; 14% of 2,400 active;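 active = membrane potential signal drops by more than 5 SD from the mean control signal, in both duplicate plates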;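 also: plate controls were acetylcholine ECmax control wells for no effect and buffer only wells for full effect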
TRPC4/MOR mod – TRPC4 modulation by TRPC6 hit compounds, confirmation, selectivity assay for TRPC6 modulator project, cell-based, HEK293 TRPC4/mu-opioid, membrane potential dye, mouse | percent change from control (negative = decrease, positive = increase), % at 10 µM | membrane potential fluorescence | 69% of 2,400 active | shares compounds with TRPC6 inh;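 active = membrane potential signal moved up or down beyond 5 SD of buffer control wells, in both duplicate plates, actives on both sides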;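 also: plate controls were assay buffer wells for no effect and DAMGO maximal-effect wells for full effect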
TRPC4/MOR inh 2 – second selectivity test of TRPC6 modulators against mouse TRPC4 | shares compounds with TRPC6 inh | HEK293 TRPC4/mu-opioid, membrane potential dye fluorescence; stimulated with maximal-effect DAMGO | inhibition, % at 10 µM | 55% of 2,400 active | AID 488928;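 active = drop in membrane potential signal beyond 5 SD of the control wells in both duplicate plates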;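 also: TRPC4 counter screen for TRPC6 hits run under conditions tuned for TRPC6 not TRPC4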
TRPC6 inh conf – mouse TRPC6 channel inhibitors, confirmation, HEK293 cells, membrane potential dye, duplicate; AID 488960, 2010; inhibition, % at 10 µM; ACh-evoked depolarization; shares compounds with TRPC6 inh; 43% of 3,300 active;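 active = fluorescence ratio falls more than 5 SD below the full-stimulation control mean, in both duplicate runs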;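 also: integrated fluorescence ratio of peak minus minimum over baseline after agonist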
TRPC6 act confirm – mouse TRPC6 channel activators, confirmation, HEK293 cells, membrane potential dye, duplicate. shares compounds with TRPC6 inh. activation, % at 10 µM. HEK293-TRPC6 membrane potential dye fluorescence, FDSS. 11% of 2,800 active;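 active = ratio signal rise beyond 5 SD above unstimulated control wells' mean, seen in both duplicate runs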;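 also: plate controls were buffer EC0 wells for no effect and acetylcholine ECmax response for full effect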
* = called active by the depositor.

How did O=S(=O)(c1cc(Cl)cc(Cl)c1)N1CCCC1c1nc2ccccc2s1 (centres undefined) do in these assays?
TRPC4 PAM: inactive; TRPC4 act: inactive; TRPC4 inh: inactive; TRPC6 inh: inactive; Kir21 block: 1.1; TRPC6 activator: inactive

What do the screens show for `O=[N+]([O-])c1nn(-c2ccc3c(c2)OCCO3)n(O)c1=NC1CCN(Cc2ccccc2)CC1`?
TRPC4 PAM: inactive; TRPC4 act: inactive; TRPC4 inh: inactive; TRPC6 inh: -8.6*; Kir21 block: 0.97; TRPC6 activator: inactive; TRPC4 sel inh 2: inactive; TRPC4 spec: inactive; HEK293 MPD ctr 2-1: inactive; HEK293 MPD ctr-1: inactive; TRPC6 inh conf: inactive; TRPC6 act confirm: inactive

How did COC(=O)c1ccc(OC(=O)CCN2c3ccccc3Sc3ccccc32)cc1 do in these assays?
TRPC4 PAM: inactive; TRPC4 act: inactive; TRPC4 inh: inactive; TRPC6 inh: inactive; Kir21 block: -0.4; TRPC6 activator: inactive

How did Cc1ccccc1CSc1nnc(-c2cccs2)n1Cc1ccco1 do in these assays?
TRPC4 PAM: inactive; TRPC4 act: inactive; TRPC4 inh: inactive; TRPC6 inh: inactive; Kir21 block: -1.3; TRPC6 activator: inactive

How did c1ccc(-c2cc(NCCN3CCCCC3)c3ccccc3n2)cc1 do in these assays?
TRPC4 PAM: inactive; TRPC4 act: inactive; TRPC4 inh: inactive; TRPC6 inh: -8.7*; Kir21 block: -2.2; TRPC6 activator: inactive; HEK293 MPD ctr-2: -182%*; HEK293 MPD ctr 2-2: 66%*; TRPC4/MOR mod: -36%*; TRPC4/MOR inh 2: 72%*; TRPC6 inh conf: 64%*; TRPC6 act confirm: inactive

How did Cc1ccc(S(=O)(=O)/N=C2/NC(=O)/C(=C\c3cc(Br)cc(Br)c3O)S2)cc1 do in these assays?
TRPC4 PAM: 34*; TRPC4 act: 64*; TRPC4 inh: inactive; TRPC6 inh: inactive; Kir21 block: -11; TRPC6 activator: 71*; HEK293 MPD ctr-2: active; HEK293 MPD ctr 2-2: inactive; TRPC4/MOR mod: 198%*; TRPC4/MOR inh 2: inactive; TRPC6 inh conf: inactive; TRPC6 act confirm: 402%*

What do the screens show for `CC(=O)c1cccc(Nc2cc(C)nc3c(C)cc(C)cc23)c1`?
TRPC4 PAM: inactive; TRPC4 act: inactive; TRPC4 inh: -6*; TRPC6 inh: -5.8*; Kir21 block: -2.2; TRPC6 activator: inactive; HEK293 MPD ctr-2: -102%*; HEK293 MPD ctr 2-2: 76%*; TRPC4/MOR mod: -22%*; TRPC4/MOR inh 2: 65%*; TRPC6 inh conf: 56%*; TRPC6 act confirm: inactive

How did OCc1cn(-c2ccccc2)nc1-c1ccc(Br)cc1 do in these assays?
TRPC4 PAM: inactive; TRPC4 act: inactive; TRPC4 inh: inactive; TRPC6 inh: inactive; Kir21 block: 0; TRPC6 activator: inactive

What do the screens show for `OC(c1cccs1)(c1cccs1)C1C[N+]2(CF)CCC1CC2` (centres undefined)?
TRPC4 PAM: inactive; TRPC4 act: inactive; TRPC4 inh: inactive; TRPC6 inh: -6.4*; Kir21 block: -0.65; TRPC6 activator: inactive; HEK293 MPD ctr-2: inactive; HEK293 MPD ctr 2-2: inactive; TRPC4/MOR mod: inactive; TRPC4/MOR inh 2: inactive; TRPC6 inh conf: 40%*; TRPC6 act confirm: inactive

What do the screens show for `COc1ccc(S(=O)(=O)c2c(O)c3ccc(C(=O)Nc4ccccc4Cl)cc3[nH]c2=O)cc1`?
TRPC4 PAM: inactive; TRPC4 act: inactive; TRPC4 inh: inactive; TRPC6 inh: inactive; Kir21 block: -0.19; TRPC6 activator: inactive

Results for Cc1cccn2c(=O)c(/C=C(\C#N)C(=O)NC3CCS(=O)(=O)C3)c(N3CC(C)OC(C)C3)nc12 (centres undefined) ?
TRPC4 PAM: inactive; TRPC4 act: inactive; TRPC4 inh: inactive; TRPC6 inh: -5*; Kir21 block: -0.05; TRPC6 activator: inactive; HEK293 MPD ctr-2: inactive; HEK293 MPD ctr 2-2: inactive; TRPC4/MOR mod: -14%*; TRPC4/MOR inh 2: inactive; TRPC6 inh conf: inactive; TRPC6 act confirm: inactive

Bioassay records: PubChem BioAssay, Johns Hopkins Ion Channel Center
